Assay results reported in ChEMBL document CHEMBL1151814, “Ambuic acid and torreyanic acid derivatives from the endolichenic fungus Pestalotiopsis sp” (J Nat Prod, 2009).
The source made the active and inactive calls. The calls are words filed in the database; no cut-off is given here.

Assays:
Assay type in all cases: functional, organism-based
Candida albicans = assay: Antifungal activity against Candida albicans ATCC 10231 after 48 hrs by NCCLS method; conditions: ATCC 10231, 48 h
Outline: (§1)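 Yeasts grown on Sabouraud dextrose agar; inoculum from broth culture at 28 °C for 48 h, final suspension 10^5 cells/mL in SDB. Serial dilutions from 10 mg/mL DMSO stock in triplicate per NCCLS. A595 read after incubation; IC50 derived from inhibition rate versus concentration plot. Fluconazole served as positive control.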

Escherichia coli = assay: Antibacterial activity against Escherichia coli CGMCC 1.2340 after 24 hrs by NCCLS method; conditions: CGMCC 1.2340, 24 h
Outline: (§2)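 Bacteria grown on Mueller-Hinton agar; inoculum from broth culture at 37 °C for 24 h, final suspension 10^6 cells/mL in MHB. Serial dilutions from 10 mg/mL DMSO stock, tested in triplicate per NCCLS recommendations. Absorbance read at 595 nm after incubation. Inhibition rate plotted against concentration to give IC50. Controls were antimicrobial peptide AMP and streptomycin.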

Staphylococcus aureus = assay: Antibacterial activity against Staphylococcus aureus ATCC 6538 after 24 hrs by NCCLS method; conditions: ATCC 6538, 24 h; outline: as §2
Aspergillus fumigatus = assay: Antifungal activity against Aspergillus fumigatus ATCC 10894 after 48 hrs by NCCLS method
Outline: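 Mould grown on potato dextrose agar; inoculum from broth culture at 28 °C for 48 h, final 10^4 mycelial fragments/mL in PDB. Compounds serially diluted from 10 mg/mL DMSO stock, triplicate wells per NCCLS. Absorbance at 595 nm after incubation; IC50 from inhibition rate plotted versus concentration. Fluconazole positive control.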

Streptococcus pneumoniae = assay: Antibacterial activity against Streptococcus pneumoniae CGMCC 1.1692 after 24 hrs by NCCLS method; conditions: CGMCC 1.1692, 24 h; outline: as §2
Geotrichum candidum = assay: Antifungal activity against Geotrichum candidum AS2.498 after 48 hrs by NCCLS method; conditions: AS2.498, 48 h; outline: as §1

SMILES	IC50 (Candida albicans) [µM]	IC50 (Escherichia coli) [µM]	IC50 (Staphylococcus aureus) [µM]	IC50 (Streptococcus pneumoniae) [µM]	IC50 (Geotrichum candidum) [µM]	Activity (Aspergillus fumigatus)
CCC(=O)CC/C=C/C1=C(CO)[C@@H](O)[C@H]2O[C@@]2(C/C=C(\C)C(=O)O)C1=O	> 50	> 50	> 50	> 50	> 50	inactive
CCC/C=C/C=C/C1=C(CO)[C@@H](O)[C@H]2O[C@@]2(C/C=C(\C)C(=O)O)C1=O	> 50	> 50	> 50	> 50	> 50	inactive
CCCCC/C=C/C1=C2COC(C)(C)O[C@H]2[C@H]2O[C@@]2(C/C=C(\C)C(=O)O)C1=O	> 50	> 50	> 50	> 50	> 50	inactive
CCCCC/C=C/C1=C(CO)C(=O)C[C@](O)(C/C=C(\C)C(=O)O)[C@H]1O	> 50	> 50	> 50	> 50	> 50	inactive
CCCCCCCC1=C(CO)[C@@H](O)[C@H]2O[C@@]2(C/C=C(\C)C(=O)O)C1=O	> 50	> 50	> 50	> 50	> 50	inactive

Second part, led by results:

IC50 (Candida albicans) [µM]	IC50 (Escherichia coli) [µM]	IC50 (Staphylococcus aureus) [µM]	IC50 (Streptococcus pneumoniae) [µM]	IC50 (Geotrichum candidum) [µM]	SMILES	Activity (Aspergillus fumigatus)
> 50	> 50	> 50	> 50	> 50	CCCCCC1O[C@H]2C3=C(C(=O)[C@@]4(C/C=C(\C)C(=O)O)OC4[C@H]3O)C1C1C(CCCCC)OC=C3C(=O)C4O[C@]4(C/C=C(\C)C(=O)O)C(=O)C312 (stereo not given in full)	inactive
		43.9			CCCCC/C=C/C1=C(CO)[C@H](O)[C@H]2O[C@@]2(C/C=C(\C)C(=O)O)C1=O [AMBUIC ACID]	inactive
		27.8			CCCCC/C=C/C1=C(COC(C)=O)[C@@H](O)[C@H]2O[C@@]2(C/C=C(\C)C(=O)O)C1=O	inactive
